Source: PubChem (Sanford-Burnham Center for Chemical Genomics)
Sampled rows, rich in hits. Any-hit rate of the full collection: about 0.77%.
hIAP activ – human IAP activation | P09923 | purified human IAP, CDP-Star luminescence, 30 min; hits give high values; 1 = vehicle-only enzyme, 0 = enzyme-free background | activation factor at 10 µM | 0.16% of 330,000 active;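 active = activation factor of the enzyme at least 2-fold when tested at 20 µM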
Target sequence (P09923 whole entry, looked up): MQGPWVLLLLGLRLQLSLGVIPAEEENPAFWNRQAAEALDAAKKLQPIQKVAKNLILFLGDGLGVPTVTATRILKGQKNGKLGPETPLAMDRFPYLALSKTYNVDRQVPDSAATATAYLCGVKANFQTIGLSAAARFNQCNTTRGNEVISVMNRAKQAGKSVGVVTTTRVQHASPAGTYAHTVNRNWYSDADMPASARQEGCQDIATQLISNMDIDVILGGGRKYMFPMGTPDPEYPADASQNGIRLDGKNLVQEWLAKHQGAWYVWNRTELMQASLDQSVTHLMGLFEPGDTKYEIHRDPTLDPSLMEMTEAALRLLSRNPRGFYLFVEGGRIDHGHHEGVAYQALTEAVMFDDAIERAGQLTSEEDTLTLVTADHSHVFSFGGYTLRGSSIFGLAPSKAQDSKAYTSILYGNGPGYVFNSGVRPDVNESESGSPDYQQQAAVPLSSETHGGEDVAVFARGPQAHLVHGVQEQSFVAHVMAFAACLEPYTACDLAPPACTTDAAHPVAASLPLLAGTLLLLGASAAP
mIAP activ – mouse IAP activation | muIAP, CDP-Star luminescence, 30 min; hits give high values; 1 = vehicle-only enzyme signal, 0 = enzyme-free wells | activation factor at 10 µM | 0.24% of 330,000 active;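 active = activation factor of at least 2 at 20 µM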
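Assay system: mouse IAP enzyme; Reagent: CDP-Star chemiluminescent phosphatase substrate; Compound: DMSO-dissolved test compounds; Incubation: 30 min, room temperature; Technique: luminescence from enzymatic CDP-Star hydrolysis; Controls: DMSO-only wells and no-enzyme negative control.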
bIAP activator – intestinal alkaline phosphatase (bovine) activation; purified bovine IAP, CDP-star luminescence, 30 min; hits give high values; fold of DMSO-control signal, blank-subtracted; activation factor at 20 µM; 0.17% of 200,000 active; AID 1016;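 active = activation factor of 2 or more at 20 µM, a signal rise over negative controls twice the positive control's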
hIAP block – blocks human intestinal alkaline phosphatase; 0.12% of 330,000 active; purified IAP, CDP-Star luminescence, 30 min; inhibition, % at 10 µM;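 active = inhibition reaching a set limit with compound at 10 µM in the primary screen, cut at about 35% in these data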
mIAP inh – mouse IAP inhibition. purified mouse IAP, CDP-Star luminescence, 30 min. inhibition, % at 10 µM. 0.2% of 330,000 active. AID 2806;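 active = inhibition of at least 40% at 10 µM in the primary screen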
bIAP inhibitor – intestinal alkaline phosphatase (bovine) inhibition. purified bovine IAP, CDP-star luminescence, 30 min. inhibition, % at 20 µM. 190,000 tested, under 10 active. AID 1019;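 active = over 50% inhibition of intestinal alkaline phosphatase at 20 µM in the single-dose screen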
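Assay system – bovine IAP enzyme · Quantity – bovine IAP at 1/65,000,000 final dilution · Detection – CDP-star luminescence signal · Times – 30 min reaction at room temperature · Also added – CDP-star substrate at 30 µM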
hIAP act conf – human IAP activation confirmation. activation (%Activity, negative = activation), % at 8.3 µM. 10% of 880 active. purified IAP, CDP-Star luminescence, 30 min; hits give low values. AID 434926. shares compounds with hIAP activ;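 active = at least twofold enzyme activation in any of six single-dose repeats, which the averaged readout prints as negative percent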
mIAP inh conf – mouse IAP inhibition confirmation. shares compounds with mIAP inh. purified mouse IAP, CDP-Star luminescence, 30 min. inhibition, % at 10 µM. 4.7% of 11,000 active. AID 434971;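 active = inhibition of at least 40% at 10 µM in either of the two replicates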
Numbers stand for hits; 0 = inactive; - = no result given.

SMILES	hIAP activ	mIAP activ	bIAP activator	hIAP block	mIAP inh	bIAP inhibitor	hIAP act conf	others
COc1ccccc1CN1CCC(n2nccc2NC(=O)CCCc2ccccc2)CC1	3.3	2	-	0	0	-	-112	mIAP inh conf=0
CCCCN1C(=O)/C(=C/C=C2\Oc3ccccc3N2CC)SC1=S	-	-	0	-	-	0	-
Cn1nccc1C(=O)N1CCCC(N2CCN(Cc3ccc4c(c3)OCO4)CC2)C1 (configuration not stated)	0	0	-	0	0	-	-
CCOc1ccc(C2NC(=O)C(C#N)=C(S)N2c2cccc(C)c2)cc1OC (configuration not stated)	0	0	0	0	0	0	-
CC(NC(=O)Nc1ccc(Cl)cc1)c1ccc2c(c1)OCO2 (configuration not stated)	0	2.84	-	0	0	-	-	mIAP inh conf=0
O=C(Cc1csc(-c2ccccc2)n1)Nc1ccc(C(F)(F)F)cc1	0	0	0	0	0	0	-
COc1ccc(OC)c(C2=C/C(=C/c3ccccn3)C(=O)O2)c1	0	0	0	0	0	0	-
Cc1ccc(C(=O)NNC(=O)CCC(=O)NCc2ccccc2)cc1Br	2.21	0	-	0	0	-	0
COc1ccc(/C=C/CN2CCC(n3nccc3NC(=O)C3CCCC3)CC2)cc1	2.09	0	-	0	0	-	0
N#C/C(=C\c1ccc(N2CCCCC2)c([N+](=O)[O-])c1)c1nn(-c2ccccc2)c(N)c1C#N	0	0	0	0	0	0	-
CCc1ccc(/C=N/Nc2ncnc3nc[nH]c23)cc1	2.7	0	-	0	0	-	0
c1ccc(-c2nnc(CN3CCCCC3)o2)cc1	0	0	-	0	0	-	-
Cc1ccc(O)c(NC(=O)CSc2n[nH]c(-c3ccccc3)n2)c1	0	0	-	0	0	-	-
O=C(c1ccco1)N1CCN(c2nc(-c3ccc(F)cc3)cs2)CC1	2	0	0	0	0	0	0
CC(=O)NC(NC(=S)Nc1ccc(C)cc1C)C(Cl)(Cl)Cl (configuration not stated)	0	0	-	0	0	-	-
O=C(Nc1cccc(-c2cccc(Cl)c2)c1)C1CCN(CC2CCOC2)CC1 (configuration not stated)	4.11	3.02	-	0	0	-	0	mIAP inh conf=0
Cc1ccc(C(=O)N/C(=C\c2ccco2)C(=O)NCCCn2ccnc2)cc1C	0	0	0	86	0	0	0
C=CCn1c(CNS(=O)(=O)c2ccc(Cl)cc2)n[nH]c1=S	0	0	-	41.5	0	-	0
CN(C)c1ccc(NC(=O)Nc2cccc(Cl)c2)cc1	0	0	0	0	0	0	-
O=C(NN1C(=O)CSC1=S)C(=O)NN1C(=O)CSC1=S	2.45	0	0	0	88.9	0	0	mIAP inh conf=91.8
CCC1(c2ccccc2)NC(=O)N(CC(=O)NCC2COc3ccccc3O2)C1=O (configuration not stated)	0	0	-	0	0	-	-
O=C(NN1C(=O)/C(=C/c2ccc(O)c([N+](=O)[O-])c2)SC1=S)c1ccccc1Cl	0	0	0	35	0	0	0
CC1=NN2C(=N)/C(=C\c3ccc(SCc4ccccc4)o3)C(=O)N=C2S1	0	0	0	0	0	0	-
O=c1[nH]c(/C=C\c2ccc(O)c(O)c2)nc(O)c1[N+](=O)[O-]	0	0	-	43.3	47.8	-	0	mIAP inh conf=74.9
CN(CCCC(=O)O)c1ccc(N=Nc2ccc([N+](=O)[O-])cc2)cc1	0	0	-	47	0	-	0
SMILES	hIAP activ	mIAP activ	bIAP activator	hIAP block	mIAP inh	bIAP inhibitor	hIAP act conf	others
Cc1ccc(OCCNS(=O)(=O)c2ccc(N3CCCC3=O)cc2)cc1C	0	0	0	0	0	0	-
COc1cccc(CCNC(=O)c2cc(COc3c(F)cccc3F)on2)c1	0	0	-	0	0	-	-
COc1ccc(C(=O)NC(=S)Nc2nc(-c3ccc(OC)c(Br)c3)cs2)cc1Br	0	0	-	38	0	-	0
Cn1c(/C(C#N)=C(\O)c2cc(Cl)sc2Cl)nc2ccccc21	0	0	-	0	0	-	-
Cc1ccc(NC(=O)C(Cc2ccccc2)n2cccc2)cc1 (configuration not stated)	0	0	-	0	0	-	-
CCOCCn1c(N2CCCC2)nc2c1c(=O)[nH]c(=O)n2C	0	0	-	0	0	-	-
CC(OC(=O)c1ccccc1NCCO)C(=O)NCC(=O)Nc1ccc(F)c(F)c1F (configuration not stated)	0	0	-	0	0	-	-
O=C(N/N=C/c1ccc(O)cc1O)C(=O)N/N=C/c1ccc(O)cc1O	2.28	0	-	0	53.5	-	0	mIAP inh conf=67.3
